Measurements taken from the RNAGym collection of RNA variant scans (doi:10.1126/science.aae0568).
Variants at the floor of the assay were thinned out.

B1: tRNA (parent)
chain: GUUCCGUUGGCGUAAUGGUAACGCGUCUCCCUCCUAAGGAGAAGACUGCGGGUUCGAGUCCCGUACGGAACG

Variants of: B1
Test: yeast fitness relative to wild type (ratio to wild type); higher = fitter; tRNA-Arg(CCU), competitive growth, 37 C, YPD
Method in brief: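 Gene amplicons from the start population and from each of six end populations were read by 100-nucleotide paired-end sequencing. Those end populations came from pooled Saccharomyces cerevisiae strains carrying tRNA-Arg(CCU) gene variants at the native locus, competed in YPD at 37°C for 24 hours. Fitness relative to wild type was worked out from changes in genotype frequencies. Genotypes needed ≥ 100 starting reads, and estimates < 0.5 were set to 0.5.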
With GUUCCGUUGGCGUAAUGGUAACGCGUCUCCCUCCUAAGGAGAAGACUGCGGGUUCGUGGCCCGUAUGGAACG [A57U U59G C66U] the yeast fitness was at most 0.5.
For GUUCCGUUGGCGUAAUGGUAACGCGUCUCCCUCCUAAGGAGAAGACUGCGGGUUCGAAUCCUAUACGGAACG [G58A C62U G63A], the yeast fitness was 0.621.
Work on GUUCCGUUGGCGUAAUGGUAACGCGUCUCCCUCCUAAGGAGAAGACUGCGGGUUCCAGUCCUGUACGGAACG [G56C C62U] yielded a yeast fitness of 0.913.
Variant GUUCCGUUGGCGUAAUGGUAACGCGUCUCCCUCCUAAGGAGAAGACUGCGGGUUCCAGUCCGGUACGGAACG [G56C C62G] has a yeast fitness of 0.559.
Work on GUUCCGUUGGCGUAAUGGUAACGCGUCUCCCUCCUAAGGAGAAGACUGCGGGUUCGAAUUCAGUACGGAACG [G58A C60U C62A] yielded a yeast fitness of 0.552.
Variant GUUCCGUUGGCGUAAUGGUAACGCGUCUCCCUCCUAAGGAGAAGACUGCGGGUUCGGGUCACGUACGGAACG [A57G C61A] has a yeast fitness of 0.688.
With GUUCCGUUGGCGUAAUGGUAACGCGUCUCCCUCCUAAGGAGAAGACUGCGGGUUCGUGUCCCGUUCACAACG [A57U A65U G67A G68C] the yeast fitness was at most 0.5.
Variant GUUCCGUUGGCGUAAUGGUAACGCGUCUCCCUCCUAAGGAGAAGACUGCGGGUUCGUGUCCCGUUCGCAACG [A57U A65U G68C] has a yeast fitness of at most 0.5.
For GUUCCGUUGGCGUAAUGGUAACGCGUCUCCCUCCUAAGGAGAAGACUGCGGGUUCGUGUCCUGUAUGGAACG [A57U C62U C66U], the yeast fitness was 0.613.
For GUUCCGUUGGCGUAAUGGUAACGCGUCUCCCUCCUAAGGAGAAGACUGCGGGUUCGCGUCUCGUUCGGAACG [A57C C61U A65U], the yeast fitness was 0.563.
Work on GUUCCGUUGGCGUAAUGGUAACGCGUCUCCCUCCUAAGGAGAAGACUGCGGGUUCGCGUCCCGCACGGAACG [A57C U64C] yielded a yeast fitness of 0.564.
For GUUCCGUUGGCGUAAUGGUAACGCGUCUCCCUCCUAAGGAGAAGACUGCGGGUUCGUCUCCCGUACGGAACG [A57U G58C], the yeast fitness was 0.636.
With GUUCCGUUGGCGUAAUGGUAACGCGUCUCCCUCCUAAGGAGAAGACUGCGGGUUCGUGUCCCGUACGGACCG [A57U A70C] the yeast fitness was 0.7.
GUUCCGUUGGCGUAAUGGUAACGCGUCUCCCUCCUAAGGAGAAGACUGCGGGUUCGGGUCCUGUACAGAACG [A57G C62U G67A] showed a yeast fitness of at most 0.5.
GUUCCGUUGGCGUAAUGGUAACGCGUCUCCCUCCUAAGGAGAAGACUGCGGGUUCGCGUCCUGUACGGAACG [A57C C62U] showed a yeast fitness of 0.565.
Variant GUUCCGUUGGCGUAAUGGUAACGCGUCUCCCUCCUAAGGAGAAGACUGCGGGUUCUAGUCCCGUGCGGAACG [G56U A65G] has a yeast fitness of 0.615.
Work on GUUCCGUUGGCGUAAUGGUAACGCGUCUCCCUCCUAAGGAGAAGACUGCGGGUUCGAAUCCCGUAUGGAACG [G58A C66U] yielded a yeast fitness of 0.981.
Variant GUUCCGUUGGCGUAAUGGUAACGCGUCUCCCUCCUAAGGAGAAGACUGCGGGUUCCACUCCCGUAUGGAACG [G56C G58C C66U] has a yeast fitness of 0.625.
Work on GUUCCGUUGGCGUAAUGGUAACGCGUCUCCCUCCUAAGGAGAAGACUGCGGGUUCGUGUCCCGUCCGGCACG [A57U A65C A69C] yielded a yeast fitness of at most 0.5.
With GUUCCGUUGGCGUAAUGGUAACGCGUCUCCCUCCUAAGGAGAAGACUGCGGGUUCGAAUCAGGUACGGAACG [G58A C61A C62G] the yeast fitness was 0.711.
In the case of GUUCCGUUGGCGUAAUGGUAACGCGUCUCCCUCCUAAGGAGAAGACUGCGGGUUCGCGUCCUGUACGCAACG [A57C C62U G68C], the yeast fitness is reported as 0.539.
With GUUCCGUUGGCGUAAUGGUAACGCGUCUCCCUCCUAAGGAGAAGACUGCGGGUUCGUAUCCCGUUCGGAACG [A57U G58A A65U] the yeast fitness was 0.621.
For GUUCCGUUGGCGUAAUGGUAACGCGUCUCCCUCCUAAGGAGAAGACUGCGGGUUCGGGUCCCGUCCGGAACG [A57G A65C], the yeast fitness was 0.919.
With GUUCCGUUGGCGUAAUGGUAACGCGUCUCCCUCCUAAGGAGAAGACUGCGGGUUCGUGUCCCGUUCGGAACG [A57U A65U] the yeast fitness was 0.618.
Variant GUUCCGUUGGCGUAAUGGUAACGCGUCUCCCUCCUAAGGAGAAGACUGCGGGUUCGCGUCCCGUACGGGACG [A57C A69G] has a yeast fitness of 0.562.
For GUUCCGUUGGCGUAAUGGUAACGCGUCUCCCUCCUAAGGAGAAGACUGCGGGUUCGCGUCCCGUACGGCACG [A57C A69C], the yeast fitness was 0.608.
GUUCCGUUGGCGUAAUGGUAACGCGUCUCCCUCCUAAGGAGAAGACUGCGGGUUCGGGUACCGUAGGGAACG [A57G C60A C66G] gave a yeast fitness of 0.558.
In the case of GUUCCGUUGGCGUAAUGGUAACGCGUCUCCCUCCUAAGGAGAAGACUGCGGGUUCUAGUCCCGUACGGAACG [G56U], the yeast fitness is reported as 0.85.
GUUCCGUUGGCGUAAUGGUAACGCGUCUCCCUCCUAAGGAGAAGACUGCGGGUUCCAGUCCCAUACGGAACG [G56C G63A] showed a yeast fitness of 0.571.
For GUUCCGUUGGCGUAAUGGUAACGCGUCUCCCUCCUAAGGAGAAGACUGCGGGUUCGCGUCCCGUACGAAACG [A57C G68A], the yeast fitness was 0.701.
In the case of GUUCCGUUGGCGUAAUGGUAACGCGUCUCCCUCCUAAGGAGAAGACUGCGGGUUCGCGUCCCGUACGUAACG [A57C G68U], the yeast fitness is reported as 0.696.
GUUCCGUUGGCGUAAUGGUAACGCGUCUCCCUCCUAAGGAGAAGACUGCGGGUUCGAAUUCCGUACGGAACG [G58A C60U] gave a yeast fitness of 0.688.
Variant GUUCCGUUGGCGUAAUGGUAACGCGUCUCCCUCCUAAGGAGAAGACUGCGGGUUCGAAUCCCGUACAGAACG [G58A G67A] has a yeast fitness of 0.851.
Variant GUUCCGUUGGCGUAAUGGUAACGCGUCUCCCUCCUAAGGAGAAGACUGCGGGUUCGAAUUCCGUACGGAGCG [G58A C60U A70G] has a yeast fitness of 0.702.
GUUCCGUUGGCGUAAUGGUAACGCGUCUCCCUCCUAAGGAGAAGACUGCGGGUUCGAAUCCCGUACGAAACG [G58A G68A] gave a yeast fitness of 0.899.
Work on GUUCCGUUGGCGUAAUGGUAACGCGUCUCCCUCCUAAGGAGAAGACUGCGGGUUCGGGUCCCGUACGGUACG [A57G A69U] yielded a yeast fitness of 0.943.
With GUUCCGUUGGCGUAAUGGUAACGCGUCUCCCUCCUAAGGAGAAGACUGCGGGUUCGGGUCCCGUACGGCACG [A57G A69C] the yeast fitness was 0.799.
